Data as given in ChEMBL document CHEMBL1125079, “A unified approach to systematic isosteric substitution for acidic groups and application to NMDA antagonists related to 2-amino-7-phosphonoheptanoate” (J Med Chem, 1990).

system: not listed separately; test: Dissociation constant (pKa); assay type: physicochemical
Outline: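 Measured in water at 23 °C from UV absorbance versus pH, using a pH meter calibrated with pH 5, 7 and 9 buffers. pH was stepped with 6 N HCl or NaOH to give 7–15 readings spanning the expected pKa, at 2–4 wavelengths with flow stopped. Spectra at pH 3 and 10 checked for decomposition. Simplex curve fit gave the pKa, reported as mean ± SD across wavelengths.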

First: NC(CCCCCSc1cc(Cl)ccc1O)C(=O)O (stereo not drawn)
Second: NC(CCCCCSc1ccccc1O)C(=O)O (stereo not drawn)
The pKa of the first is lower: 8.55 for the first, 9.35 for the second.

First: NC(CCCCCP(=O)(O)O)C(=O)O (stereo not drawn) [AP-7]
Second: NC(CCCCCS(=O)(=O)c1ccccc1O)C(=O)O (stereo not drawn)
The pKa of the first is lower: 2.64 for the first, 7.38 for the second.

First: [O-][S+](Cc1ccccc1)c1nc[nH]n1 (stereo not drawn)
Second: [O-][S+](Cc1ccccc1)c1c[nH]nn1 (stereo not drawn)
The pKa of the first is higher: 7.38 for the first, 6.09 for the second.

First: c1ccc(CSc2nc[nH]n2)cc1
Second: c1ccc(CSc2c[nH]nn2)cc1
The pKa of the first is higher: 9.5 for the first, 8.2 for the second.

Compared with `[O-][S+](Cc1ccccc1)c1ncc[nH]1` (stereo not drawn), `c1ccc(CSc2ncc[nH]2)cc1` is higher in pKa: 9.8 for the first, 11.6 for the second.

Going from `O=S(=O)(Cc1ccccc1)c1nc[nH]n1` to `O=S(=O)(Cc1ccccc1)c1c[nH]nn1`, the pKa falls from 6.23 to 5.15.

Compared with `Oc1n[nH]c(SCc2ccccc2)n1`, `[O-][S+](Cc1ccccc1)c1nc(O)n[nH]1` (stereo not drawn) is lower in pKa: 7.85 for the first, 5.2 for the second.

Compared with `O=S(=O)(Cc1ccccc1)c1ncc[nH]1`, `O=S(=O)(Cc1ccccc1)c1nc(O)n[nH]1` is lower in pKa: 8.67 for the first, 4.79 for the second.

biological target: Glutamate receptor ionotropic, kainate (Rattus norvegicus) (UniProt P22756+Q01812+P42260+P42264+Q63273); test: Inhibition at Ionotropic glutamate receptor kainate was determined at a concentration of 200 uM in rat cerebellar slices

`Nc1ccccc1SCCCCCC(N)C(=O)O` (stereo not drawn) gave an inhibition of 20%.

system: not listed separately; test: potentiometric pKa(in 25 mL of 1 M NaCl) of the compound.; assay type: physicochemical

With `NC(CCCCCP(=O)(O)O)C(=O)O` (stereo not drawn) [AP-7] the pKa was 9.84.

system: not listed separately; test: Potentiometric pKa(in 25 mL of water) of the compound.; assay type: physicochemical

In the case of `NC(CCCCCP(=O)(O)O)C(=O)O` (stereo not drawn) [AP-7], the pKa is reported as 7.72.

organism: Rattus norvegicus; test: Tested for inhibition of NMDA-induced cyclic GMP increase in rat cerebellar slices; assay type: functional

Compared with `NC(CCCCCSc1cc(Cl)ccc1O)C(=O)O` (stereo not drawn), `N[C@H](CCCCSc1cc(Cl)ccc1O)C(=O)O` is higher in IC50: 220 µM for the first, greater than 10000 µM for the second. The first is the more potent here.

Going from `NC(CCCCC[S+]([O-])c1ccccc1O)C(=O)O` (stereo not drawn) to `NC(CCCCCSc1ccccc1O)C(=O)O` (stereo not drawn), the IC50 falls from greater than 10000 µM to 310 µM. The second is the more potent here.

First: NC(CCCCCP(=O)(O)O)C(=O)O (stereo not drawn) [AP-7]
Second: NC(CCCCCS(=O)(=O)c1ccccc1O)C(=O)O (stereo not drawn)
The IC50 of the first is lower: 35 µM for the first, greater than 10000 µM for the second. The first is the more potent here.

Compared with `Nc1ccccc1SCCCCCC(N)C(=O)O` (stereo not drawn), `NC(CCCSc1ccccc1O)C(=O)O` (stereo not drawn) is higher in IC50: 140 µM for the first, greater than 10000 µM for the second. The first is the more potent here.

Work on `NC(CCCSc1cc(Cl)ccc1O)C(=O)O` (stereo not drawn) yielded an IC50 of 260 µM.
